Measured values reported in ChEMBL document CHEMBL3271934, “Inhibition of separated forms of phosphodiesterases from pig coronary arteries by uracils and by 7-substituted derivatives of 1-methyl-3-isobutylxanthine” (J Med Chem, 1976).
Active and inactive are the calls of the source. The calls are words filed in the database; no cut-off is given here.

How the values were obtained:
[1] = Inhibition of phosphodiesterase (peak-2) isolated from pig coronary artery assessed as inhibition of cAMP hydrolysis using 1 uM cAMP substrate in presence of 3% Me2SO; conditions: Sus scrofa; read-out: I50
In short: (§1)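 Enzyme is a separated phosphodiesterase form from pig coronary arteries, assayed with 1 μM substrate at 30° for 30 min. Enzyme dilution gave 10–20% hydrolysis without inhibitor. Compounds were added from 30% Me2SO, giving a final 3% Me2SO in all tubes. Peak I received an optimal amount of activator (15 μg protein). I50 was read from concentration–percent inhibition curves spanning 10^-7 to 10^-4 M (10^-3 M if soluble). MIX reference was run each experiment. Results are mean ± SEM of duplicate determinations across enzyme preparations.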

[2] = Inhibition of phosphodiesterase (peak-1) isolated from pig coronary artery assessed as inhibition of cGMP hydrolysis using 1 uM cGMP substrate in presence of 3% Me2SO; conditions: Sus scrofa; read-out: I50; in short: as §1
[3] = Inhibition of phosphodiesterase (peak-1) isolated from pig coronary artery assessed as inhibition of cAMP hydrolysis using 1 uM cAMP substrate in presence of 3% Me2SO; conditions: Sus scrofa; read-out: I50; in short: as §1
Sus scrofa [4] = species: Sus scrofa; experiment: Inhibition of phosphodiesterase (peak-2) isolated from pig coronary artery assessed as inhibition of cAMP hydrolysis at 10^-4 M using 1 uM cAMP substrate in presence of 3% Me2SO
In short: (§2)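 Percent inhibition was measured at a single 10^-4 M concentration against a separated pig coronary artery phosphodiesterase form. Conditions: 1 μM substrate, 30°, 30 min, enzyme dilution giving 10–20% uninhibited hydrolysis, final 3% Me2SO in all tubes including blank. Peak I was assayed with an optimal amount of activator (15 μg protein). Results are duplicate determinations, mean ± SEM over separate enzyme preparations.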

Sus scrofa [5] = species: Sus scrofa; experiment: Inhibition of phosphodiesterase (peak-1) isolated from pig coronary artery assessed as inhibition of cGMP hydrolysis at 10^-4 M using 1 uM cGMP substrate in presence of 3% Me2SO; in short: as §2
Sus scrofa [6] = species: Sus scrofa; experiment: Inhibition of phosphodiesterase (peak-1) isolated from pig coronary artery assessed as inhibition of cAMP hydrolysis at 10^-4 M using 1 uM cAMP substrate in presence of 3% Me2SO; in short: as §2
Sus scrofa [7] = species: Sus scrofa; experiment: Inhibition of phosphodiesterase (peak-1) isolated from pig coronary artery assessed as inhibition of cAMP hydrolysis at 10^-7 to 10^-4 M using 1 uM cAMP substrate in presence of 3% EtOH
Sus scrofa [8] = species: Sus scrofa; experiment: Inhibition of phosphodiesterase (peak-1) isolated from pig coronary artery assessed as inhibition of cGMP hydrolysis at 10^-7 to 10^-4 M using 1 uM cGMP substrate in presence of 3% EtOH
Sus scrofa [9] = species: Sus scrofa; experiment: Inhibition of phosphodiesterase (peak-2) isolated from pig coronary artery assessed as inhibition of cAMP hydrolysis at 10^-7 to 10^-4 M using 1 uM cAMP substrate in presence of 3% EtOH

| IC50 [1] [µM] | IC50 [2] [µM] | IC50 [3] [µM] | inhibition (Sus scrofa [4]) [%] | inhibition (Sus scrofa [5]) [%] | inhibition (Sus scrofa [6]) [%] | inhibition (Sus scrofa [7]) | inhibition (Sus scrofa [8]) | inhibition (Sus scrofa [9]) | SMILES |
| --- | --- | --- | --- | --- | --- | --- | --- | --- | --- |
| 75 | 26 | 19 | – | – | – | – | – | – | COc1ccccc1Cn1cnc2c1c(=O)n(C)c(=O)n2CC(C)C |
| > 100 | 46 | 35 | 31 | – | – | – | – | – | COc1cc(Cn2cnc3c2c(=O)n(C)c(=O)n3CC(C)C)cc(OC)c1OC |
| 142 | 60 | 41 | – | – | – | – | – | – | CC(C)Cn1c(=O)n(C)c(=O)c2c1ncn2Cc1ccccc1[N+](=O)[O-] |
| – | – | – | 15 | 17 | 26 | – | – | – | Cn1c(N)c(NCc2ccccc2)c(=O)n(C)c1=O |
| 43 | 2.1 | 2.3 | – | – | – | – | – | – | CC(C)Cn1c(=O)n(C)c(=O)c2c1ncn2Cc1ccc(Cl)cc1 |
| 6.8 | 7.1 | 5.5 | – | – | – | – | – | – | CC(C)Cn1c(=O)n(C)c(=S)c2[nH]cnc21 |
| 126 | 65 | 55 | – | – | – | – | – | – | CC(C)Cn1c(=O)n(C)c(=O)c2c1ncn2C |
| > 100 | 16 | 19 | 36 | – | – | – | – | – | CC(C)CCn1cnc2c1c(=O)n(C)c(=O)n2CC(C)C |
| 65 | 36 | 28 | – | – | – | – | – | – | C#CCn1cnc2c1c(=O)n(C)c(=O)n2CC(C)C |
| > 100 | 34 | 27 | 44 | – | – | – | – | – | CC(C)Cn1c(=O)n(C)c(=O)c2c1ncn2Cc1ccc([N+](=O)[O-])cc1 |
| – | – | – | 6 | 10 | 17 | – | – | – | CC(C)Cn1cc(NCc2ccccc2)c(=O)n(C)c1=O |
| 20 | 6.1 | 3.7 | – | – | – | – | – | – | CC(C)Cn1c(=O)n(C)c(=O)c2c1ncn2CC1CC1 |
| > 100 | 28 | 17 | 41 | – | – | – | – | – | CC(C)Cn1c(=O)n(C)c(=O)c2c1ncn2CCc1ccccc1 |
| 28 | 3.3 | 2.7 | – | – | – | – | – | – | CC(C)Cn1c(=O)n(C)c(=S)c2c1ncn2Cc1ccccc1 |
| 108 | 4.4 | 3.6 | – | – | – | Active | Active | Active | CC(C)Cn1c(=O)n(C)c(=O)c2c1ncn2Cc1ccccc1 |
| – | – | – | 9 | 30 | 37 | – | – | – | CC(C)Cn1c(N)c(NCc2ccccc2)c(=O)n(C)c1=O |
| 15 | 6.3 | 3.9 | – | – | – | Active | Active | Active | CC(C)Cn1c(=O)n(C)c(=O)c2nc[nH]c21 [ISOBUTYLMETHYLXANTHINE] |
| 48 | 2.1 | 1.3 | – | – | – | – | – | – | CC(C)Cn1c(=O)n(C)c(=O)c2c1ncn2Cc1cccc(Cl)c1 |
| > 300 | 146 | 105 | 30 | – | – | – | – | – | CC(C)Cn1c(=O)n(C)c(=O)c2c1ncn2Cc1ccncc1 |
